Laboratory results taken from ChEMBL document CHEMBL3769317, “Aminothiazoles as Potent and Selective Sirt2 Inhibitors: A Structure-Activity Relationship Study” (J Med Chem, 2016).

Experiments:
[1] = biological target: T1, NAD-dependent protein deacetylase sirtuin-1 (Homo sapiens) (UniProt Q96EB6); assay: Inhibition of GST-tagged human SIRT1 (133 to 747 amino acids) using ZMAL as substrate at 200 uM after 4 hrs by fluorescence-based microplate reader method
T1 sequence (whole entry): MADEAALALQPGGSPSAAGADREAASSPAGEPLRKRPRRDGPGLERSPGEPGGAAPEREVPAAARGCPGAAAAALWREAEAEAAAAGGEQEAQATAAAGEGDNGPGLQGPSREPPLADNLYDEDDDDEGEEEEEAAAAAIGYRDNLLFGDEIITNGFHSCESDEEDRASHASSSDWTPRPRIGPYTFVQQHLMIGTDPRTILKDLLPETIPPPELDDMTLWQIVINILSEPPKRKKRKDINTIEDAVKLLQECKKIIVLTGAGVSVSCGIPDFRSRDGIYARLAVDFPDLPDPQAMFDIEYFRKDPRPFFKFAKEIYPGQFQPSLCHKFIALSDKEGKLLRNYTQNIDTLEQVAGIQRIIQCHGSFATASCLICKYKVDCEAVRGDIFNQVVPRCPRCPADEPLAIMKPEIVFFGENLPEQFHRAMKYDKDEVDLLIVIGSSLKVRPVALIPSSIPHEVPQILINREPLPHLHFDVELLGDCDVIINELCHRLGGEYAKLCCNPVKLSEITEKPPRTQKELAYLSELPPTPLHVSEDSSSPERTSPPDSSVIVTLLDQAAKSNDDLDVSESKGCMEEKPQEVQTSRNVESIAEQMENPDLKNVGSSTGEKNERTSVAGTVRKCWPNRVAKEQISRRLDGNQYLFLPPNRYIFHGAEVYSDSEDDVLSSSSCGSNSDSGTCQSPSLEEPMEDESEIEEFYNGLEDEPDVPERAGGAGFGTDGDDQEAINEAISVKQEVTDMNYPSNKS

[2] = biological target: T2, NAD-dependent protein deacetylase sirtuin-2 (Homo sapiens, UniProt Q8IXJ6); assay: Inhibition of N-terminal his6-tagged human SIRT2 (25 to 389 amino acids) using ZMAL as substrate after 4 hrs by fluorescence-based microplate reader method
T2 sequence (Q8IXJ6 whole entry): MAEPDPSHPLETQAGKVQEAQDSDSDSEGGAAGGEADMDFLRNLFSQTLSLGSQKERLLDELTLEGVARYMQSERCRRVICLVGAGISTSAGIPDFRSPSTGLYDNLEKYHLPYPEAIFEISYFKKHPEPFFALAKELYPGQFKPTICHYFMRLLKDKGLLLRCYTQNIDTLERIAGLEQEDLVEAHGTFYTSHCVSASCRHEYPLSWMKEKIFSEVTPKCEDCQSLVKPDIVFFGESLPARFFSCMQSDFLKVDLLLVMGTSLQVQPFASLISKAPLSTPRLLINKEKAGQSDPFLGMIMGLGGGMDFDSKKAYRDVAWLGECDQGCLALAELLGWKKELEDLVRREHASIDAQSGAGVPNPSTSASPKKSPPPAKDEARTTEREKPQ

[3] = biological target: T3, NAD-dependent protein deacetylase sirtuin-2 (Homo sapiens) (UniProt Q8IXJ6); assay: Inhibition of N-terminal his6-tagged human SIRT2 (25 to 389 amino acids) using ZMAL as substrate at 50 uM after 4 hrs by fluorescence-based microplate reader method
T3 sequence (whole entry): T2 sequence (Q8IXJ6 whole entry)
Outline: (§1)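 Fluorogenic deacetylation assay: hSirt1 133-747 or hSirt2 25-389 in 50 mM Tris, 137 mM NaCl, 2.7 mM KCl, pH 8.0, with NAD+ 500 µM and ZMAL (Cbz-Lys(acetyl)-AMC) 10,5 µM final, inhibitor in DMSO (5% v/v final). Control conversion kept near 15-30%. 4 h at 37 °C, then trypsin/nicotinamide stop for 20 min at 37 °C. Fluorescence read at 390/460 nm. % inhibition taken against no-inhibitor controls. At least duplicates.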

[4] = biological target: T3, NAD-dependent protein deacetylase sirtuin-2 (Homo sapiens); assay: Inhibition of N-terminal his6-tagged human SIRT2 (25 to 389 amino acids) using ZMAL as substrate at 250 uM after 4 hrs by fluorescence-based microplate reader method; outline: as §1
[5] = biological target: T3, NAD-dependent protein deacetylase sirtuin-2 (Homo sapiens); assay: Inhibition of N-terminal his6-tagged human SIRT2 (25 to 389 amino acids) using ZMAL as substrate at 10 uM after 4 hrs by fluorescence-based microplate reader method; outline: as §1
[6] = biological target: T3, NAD-dependent protein deacetylase sirtuin-2 (Homo sapiens); assay: Inhibition of N-terminal his6-tagged human SIRT2 (25 to 389 amino acids) using ZMAL as substrate at 500 uM after 4 hrs by fluorescence-based microplate reader method; outline: as §1

inhibition [1] [%] | IC50 [2] [µM] | inhibition [3] [%] | Structure (SMILES) | other results
16 | 4.72 | – | Cc1ccc(Cc2cnc(NC(=O)CSc3nc(C)cc(C)n3)s2)cc1 | –
< 10 | – | 18 | Cc1cc(C)nc(SCC(=O)Nc2nnc(Cc3ccccc3)s2)n1 | –
14 | – | 52 | Cc1cc(C)nc(SCC(=O)Nc2ncc(Cc3ccccc3C)s2)n1 | –
< 10 | 0.32 | – | CCC(Sc1nc(C)cc(C)n1)C(=O)Nc1ncc(Cc2cccc3ccc(Cl)cc23)s1 (racemic) | –
< 10 | – | 20 | Cc1cc(C)nc(SCC(=O)Nc2nnc(-c3ccccc3)s2)n1 | –
10 | – | 31 | CCc1cc(CC)nc(SCC(=O)Nc2ncc(Cc3ccc(-c4ccccc4)cc3)s2)n1 | –
< 10 | 30.9 | – | Cc1cc(C)nc(SCC(=O)Nc2nnc(Cc3ccc(Cl)cc3)s2)n1 | –
16 | 77.8 | – | CCOc1ccc2nc(NC(=O)CSc3nc(C)cc(C)n3)sc2c1 | –
< 10 | > 100 | – | Cc1cc(C)nc(SCC(=O)N(C)c2ncc(Cc3cccc4ccccc34)s2)n1 | –
< 10 | 1.89 | – | Cc1cc(C)nc(SCC(=O)Nc2nnc(Cc3cccc4ccccc34)s2)n1 | –
23 | – | 35 | Cc1cc(C)nc(SCC(=O)Nc2nc(-c3ccc4ccccc4c3)cs2)n1 | –
< 10 | 1.33 | – | CCOc1cccc(Cc2cnc(NC(=O)CSc3nc(C)cc(C)n3)s2)c1 | –
< 10 | – | 35 | Cc1cc(O)nc(SCC(=O)Nc2ncc(Cc3cccc4ccccc34)s2)n1 | –
< 10 | – | < 10 | CC(=O)Nc1ncc(Cc2cccc3ccccc23)s1 | inhibition [6]: 84%
16 | 207 | – | Cc1cc(C)cc(SCC(=O)Nc2ncc(Cc3cccc4ccccc34)s2)c1 | –
17 | 0.42 | – | Cc1cc(C)nc(SC(C)C(=O)Nc2ncc(Cc3cccc4ccccc34)s2)n1 (racemic) | –
39 | 289 | – | NC(=O)c1ccc[n+](CC(=O)Nc2ncc(Cc3cccc4ccccc34)s2)c1 | –
< 10 | 0.26 | – | Cc1cc(C)nc(S[C@@H](C)C(=O)Nc2ncc(Cc3cccc4ccccc34)s2)n1 | –
< 10 | 45.6 | – | CCc1cc(CC)nc(SCC(=O)Nc2ncc(Cc3cccc4ccccc34)s2)n1 | –
28 | – | 18 | COc1ccc(Cc2cnc(NC(=O)/C=C/c3ccco3)s2)cc1 | –
< 10 | 1.45 | – | Cc1ccnc(SCC(=O)Nc2ncc(Cc3cccc4ccccc34)s2)n1 | –

Second part, the molecule before the results:

Structure (SMILES) | inhibition [1] [%] | IC50 [2] [µM] | inhibition [3] [%] | other results
COc1ccc(Cc2cnc(NC(=O)C(C)Sc3nc(C)cc(C)n3)s2)cc1 (racemic) | 27 | 14.6 | – | –
Cc1cc(C)nc(SCC(=O)Nc2ncc(C)s2)n1 | < 10 | – | – | inhibition [4]: 24%
Cc1cc(C)nc(S[C@H](C)C(=O)Nc2ncc(Cc3cccc4ccccc34)s2)n1 | < 10 | 9.77 | – | –
CC(Sc1ncccn1)C(=O)Nc1ncc(Cc2cccc3ccccc23)s1 (racemic) | 21 | 1.92 | – | –
CCc1cc(CC)nc(SCC(=O)Nc2ncc(Cc3cccc(C)c3)s2)n1 | < 10 | – | < 10 | –
Cc1cc(C)nc(SCC(=O)Nc2ncc(Cc3ccc(-c4ccccc4)cc3)s2)n1 | 29 | 164 | – | –
CCCCCC(=O)Nc1ncc(Cc2cccc3ccccc23)s1 | < 10 | – | 48 | inhibition [5]: < 10%; inhibition [6]: 77%
Cc1cccc(Cc2cnc(NC(=O)CSc3nc(C)cc(C)n3)s2)c1 | 18 | 1.64 | – | –
CC(=O)Nc1ncc(C)s1 | < 10 | – | < 10 | –
Cc1cc(C)nc(SCC(=O)Nc2nnc(C)s2)n1 | < 10 | – | < 10 | –
Nc1ccccc1SCC(=O)Nc1ncc(Cc2cccc3ccccc23)s1 | < 10 | – | 36 | –
CCc1cc(CC)nc(SCC(=O)Nc2ncc(Cc3ccc(OC)cc3)s2)n1 | 17 | – | 48 | –
Cc1nc(SCC(=O)Nc2ncc(Cc3cccc4ccccc34)s2)nc(C)c1C | < 10 | 15 | – | –
Cc1cc(C)nc(SCC(=O)Nc2ncc(Cc3c(C)ccc4ccccc34)s2)n1 | < 10 | 0.31 | – | –
O=C(CSc1cccc(O)c1)Nc1ncc(Cc2cccc3ccccc23)s1 | < 10 | 143 | – | –
Cc1cc(C)nc(SCC(N)=O)n1 | < 10 | – | < 10 | –
O=C(CSc1ncccn1)Nc1ncc(Cc2cccc3ccccc23)s1 | 17 | 2.34 | – | –
CCCc1cc(O)nc(SCC(=O)Nc2ncc(Cc3cccc4ccccc34)s2)n1 | 22 | 127 | – | –
Cc1cc(C)nc(SCC(=O)Nc2nnc(Cc3ccc(Br)cc3)s2)n1 | < 10 | 168 | – | –

Structure (SMILES) | inhibition [1] [%] | IC50 [2] [µM] | inhibition [3] [%] | other results
Cc1cc(C)nc(SCC(=O)Nc2ncc(Cc3cccc4cc(Cl)ccc34)s2)n1 | 20 | 0.48 | – | –
Cc1cc(C)nc(SC(C)C(=O)Nc2ncc(Cc3ccc(-c4ccccc4)cc3)s2)n1 (racemic) | 14 | 33 | – | –
Cc1cc(C)nc(SC(C)C(=O)Nc2ncc(Cc3cccc4ccc(Cl)cc34)s2)n1 (racemic) | < 10 | 0.54 | – | –
Nc1cc(N)nc(SCC(=O)Nc2ncc(Cc3cccc4ccccc34)s2)n1 | < 10 | – | 25 | –
Cc1cc(C)nc(SCC(=O)Nc2ncc(Cc3cccc4ccc(Br)cc34)s2)n1 | < 10 | 0.21 | – | –
CCC(Sc1nc(C)cc(C)n1)C(=O)Nc1ncc(Cc2cccc3ccccc23)s1 (racemic) | 35 | 0.54 | – | –
COc1ccc(Cc2cnc(NC(=O)CSc3nc(C)cc(C)n3)s2)cc1 | < 10 | – | 48 | –
O=C(CSc1ccc(Cl)cc1)Nc1ncc(Cc2cccc3ccccc23)s1 | < 10 | – | < 10 | –
Cc1cc(C)nc(SCC(=O)Nc2ncc(C(=O)Nc3cccc4ccccc34)s2)n1 | < 10 | 33 | – | –
O=C(CSc1nnc(-c2ccccc2)c(-c2ccccc2)n1)Nc1nnc(-c2ccccc2)s1 | < 10 | 19.9 | – | –
Cc1cc(C)nc(SCC(=O)Nc2nnc(C(F)(F)F)s2)n1 | 12 | 503 | – | –
O=C(CSc1nc(-c2ccccc2)cc(-c2ccccc2)n1)Nc1ncc(Cc2ccc(Cl)cc2)s1 | 11 | – | 46 | –
Cc1cc(C)nc(SCC(=O)Nc2ncc(Cc3ccc(Cl)cc3)s2)n1 | < 10 | 3.4 | – | –
CCc1cc(CC)nc(SC(C)C(=O)Nc2ncc(Cc3ccc(OC)cc3)s2)n1 (racemic) | 18 | – | 40 | –
O=C(CSc1ncccn1)Nc1ncc(Cc2ccccc2)s1 | 12 | – | – | –
Cc1cc(C)nc(SCC(=O)Nc2ncc(Cc3ccc4ccccc4c3)s2)n1 | < 10 | – | – | –
Cc1ccccc1Cc1cnc(NC(=O)CSc2ncccn2)s1 | 11 | – | < 10 | –
CCc1cc(CC)nc(SCC(=O)Nc2ncc(Cc3ccc(Cl)cc3)s2)n1 | 18 | – | 38 | –
